Assay results from ChEMBL document CHEMBL1125458, “3-O-alkylascorbic acids as free radical quenchers. 3. Protective effect on coronary occlusion-reperfusion induced arrhythmias in anesthetized rats” (1992).

Assays:
Rattus norvegicus [1] = test: Effect (1 mg/kg, iv) on coronary reperfusion-induced arrhythmias was assessed in anesthetized rats.(Intervals of ventricular tachycardia (VT)+ventricular fibrillation (VF) within 600 s; type: functional, Cardiac ventricle
Rattus norvegicus [2] = test: Effect (30 mg/kg, po) on coronary reperfusion-induced arrhythmias was assessed in anesthetized rats.(Intervals of ventricular tachycardia (VT)+ventricular fibrillation (VF) within 600 s.; type: functional, Cardiac ventricle
Procedure, shortened: (§1)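 Male Wistar rats (350–450 g) dosed orally 1 h before occlusion, then anesthetized with pentobarbital (60 mg/kg ip) and ventilated. LAD ligated 5 min, reperfused 10 min; VT plus VF durations summed within 600 s. Mean ± SE, n = 5–10; line 2 value is the minimum effective dose.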

Rattus norvegicus [3] = species: Rattus norvegicus; test: Inhibition of lipid peroxidation in rat liver microsomes.; type: functional; parameters: concentration or dose not given beside the values; conditions: dose or concentration not given here
Procedure, shortened: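 Wistar rat liver microsomes (2.0 mg protein) in 83.5 mM KCl, 37.2 mM Tris-HCl pH 7.4 with 1 mM ADP, 10 µM FeCl3, 0.02 mM NADPH; compound added in DMF, tested at 10^-5 M. 37 °C, 20 min. Malondialdehyde measured by thiobarbituric acid method, A532; % inhibition, mean ± SD, n = 3–6.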

Rattus norvegicus [4] = species: Rattus norvegicus; test: Inhibitory effect on production of active oxygen species by rat peritoneal exudate macrophages; type: functional; parameters: concentration or dose not given beside the values
Procedure, shortened: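 Peritoneal exudate macrophages harvested 3 days after ip liquid paraffin (male Wistar rats), >90% viable. Assay: 125 mM sodium phosphate pH 6.5, 0.08 mM EDTA, 1.2 U LDH, 0.32 mM NADH, (2–3) × 10^6 cells, compound in DMF, 1 × 10^-4 M. Started with NADH.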

Cavia porcellus [5] = species: Cavia porcellus; test: Inhibitory activity on atrial rate in isolated Guinea pig right atria at 0.03 mg/mL concentration; type: functional; conditions: Cardiac atrium
Procedure, shortened: (§2)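 Right atria from male Hartley guinea pigs (450–550 g), loaded at 0.5 g, in Tyrode's solution at 37 °C gassed with 95% O2/5% CO2. Equilibrated at least 30 min until rate stable within 5 beats/min; spontaneous rate and contractile force recorded on polygraph after compound addition.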

Rattus norvegicus [6] = test: Effect (30 mg/kg, iv) on coronary reperfusion-induced arrhythmias was assessed in anesthetized rats.(Intervals of ventricular tachycardia (VT)+ventricular fibrillation (VF) within 600 s.; type: functional, Cardiac ventricle
Cavia porcellus [7] = species: Cavia porcellus; test: Inhibitory activity on atrial contractility in isolated Guinea pig right atria at 0.3 mg/mL concentration; type: functional; conditions: Cardiac atrium; procedure, shortened: as §2
Cavia porcellus [8] = species: Cavia porcellus; test: Inhibitory activity on atrial rate in isolated Guinea pig right atria at 0.1 mg/mL concentration; type: functional; conditions: Cardiac atrium
Procedure, shortened: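 Right atria from male Hartley guinea pigs (450–550 g), held under a 0.5 g load at 37 °C in Tyrode's solution gassed with 95% O2 + 5% CO2. After at least 30 min equilibration (rate stable within 5 beats/min), atrial rate and contractile force of spontaneously beating preparations were recorded on a polygraph with compound present.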

Cavia porcellus [9] = species: Cavia porcellus; test: Inhibitory activity on atrial contractility in isolated Guinea pig right atria at 0.1 mg/mL concentration; type: functional; conditions: Cardiac atrium; procedure, shortened: as §2
Cavia porcellus [10] = species: Cavia porcellus; test: Inhibitory activity on atrial contractility in isolated Guinea pig right atria at 0.03 mg/mL concentration; type: functional; conditions: Cardiac atrium; procedure, shortened: as §2
Cavia porcellus [11] = species: Cavia porcellus; test: Inhibitory activity against atrial rate in isolated Guinea pig right atrea at 0.3 mg/mL concentration; type: functional, Cardiac atrium; procedure, shortened: as §2
Rattus norvegicus [12] = test: Effect (30 mg/kg, iv) on coronary reperfusion-induced arrhythmias was assessed in anesthetized rats. (Intervals of ventricular tachycardia (VT)+ventricular fibrillation (VF) within 600 s.; type: functional, Cardiac ventricle
Cavia porcellus [13] = species: Cavia porcellus; test: Inhibitory activity against atrial rate in isolated Guinea pig right atrea at 0.1 mg/mL concentration; type: functional, Cardiac atrium; procedure, shortened: as §2
Rattus norvegicus [14] = test: Effect (10 mg/kg, po) on coronary reperfusion-induced arrhythmias was assessed in anesthetized rats.(Intervals of ventricular tachycardia (VT)+ventricular fibrillation (VF) within 600 s.; type: functional, Cardiac ventricle; procedure, shortened: as §1
Rattus norvegicus [15] = test: Antiarrhythmic activity against anesthetized rats after intravenous administration; type: functional, Heart
Rattus norvegicus [16] = test: Change in heart rate was measured at 10 mg/kg dose(iv) in anesthetized rats; type: functional
Procedure, shortened: (§3)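 Anesthetized male Wistar rats (pentobarbital 60 mg/kg ip); compound in saline/1% olive oil/1% Tween 80 given by femoral vein. Lead II ECG recorded and heart rate read by beat-to-beat tachograph for 10 min after dosing; change in beats/min, mean ± SE, n = 3–4.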

Cavia porcellus [17] = species: Cavia porcellus; test: Inhibitory activity against atrial contractility in isolated Guinea pig right atrea at 0.1 mg/mL concentration; type: functional, Cardiac atrium; procedure, shortened: as §2
Rattus norvegicus [18] = test: Change in heart rate was measured at 30 mg/kg dose(iv) in anesthetized rats; type: functional; procedure, shortened: as §3
Rattus norvegicus [19] = test: Change in arterial blood pressure was measured at 30 mg/kg dose(iv) in anesthetized rats; type: functional, Artery
Procedure, shortened: (§4)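 Male Wistar rats, pentobarbital 60 mg/kg ip, supine. Compound suspended in saline with 1% olive oil and 1% Tween 80, injected via femoral vein. Femoral arterial pressure monitored 10 min after injection; change in mmHg, mean ± SE, n = 3–4.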

Cavia porcellus [20] = species: Cavia porcellus; test: Inhibitory activity against atrial rate in isolated Guinea pig right atrea at 0.03 mg/mL concentration; type: functional, Cardiac atrium; procedure, shortened: as §2
Cavia porcellus [21] = species: Cavia porcellus; test: Inhibitory activity against atrial contractility in isolated Guinea pig right atrea at 0.03 mg/mL concentration; type: functional, Cardiac atrium; procedure, shortened: as §2
Rattus norvegicus [22] = test: Effect (100 mg/kg, po) on coronary reperfusion-induced arrhythmias was assessed in anesthetized rats.(Intervals of ventricular tachycardia (VT)+ventricular fibrillation (VF) within 600 s.; type: functional, Cardiac ventricle; procedure, shortened: as §1
Cavia porcellus [23] = species: Cavia porcellus; test: Inhibitory activity against atrial contractility in isolated Guinea pig right atrea at 0.3 mg/mL concentration; type: functional, Cardiac atrium; procedure, shortened: as §2
Rattus norvegicus [24] = test: Change in arterial blood pressure was measured at 10 mg/kg dose(iv) in anesthetized rats; type: functional, Artery; procedure, shortened: as §4
Rattus norvegicus [25] = test: Antiarrhythmic activity against anesthetized rats after peroral administration; type: functional, Heart; procedure, shortened: as §1

CCCCCCCCCCOC1=C(O)C(=O)OC1C(O)CO (centres undefined)
Arrhythmias times (Rattus norvegicus [1]): 291
Arrhythmias times (Rattus norvegicus [2]): 283.6
inhibition (Rattus norvegicus [3]): 93%
Inhibition (Rattus norvegicus [4]): 15.9%

CCCCc1ccc(C(=O)COC2=C(O)C(=O)OC2C(O)CO)cc1 (centres undefined)
inhibition at 30 µg/mL (Cavia porcellus [5]): 8.8%
Arrhythmias times (Rattus norvegicus [6]): 325
inhibition at 300 µg/mL (Cavia porcellus [7]): 67.1%
inhibition at 100 µg/mL (Cavia porcellus [8]): 17%
inhibition at 100 µg/mL (Cavia porcellus [9]): 52.8%
inhibition at 30 µg/mL (Cavia porcellus [10]): 36.2%
Inhibition (Cavia porcellus [11]): 25.6%
inhibition (Rattus norvegicus [3]): 82%

CCOC1=C(O)C(=O)OC1C(O)CO (centres undefined)
Arrhythmias times (Rattus norvegicus [12]): 591
inhibition (Rattus norvegicus [3]): 2%

CCCCCCCCCCCCCCCCCCOC(=O)COC1=C(O)C(=O)OC1C(O)CO (centres undefined)
Arrhythmias times (Rattus norvegicus [6]): 413
inhibition (Rattus norvegicus [3]): 30%

CCCCCCCCCCCCC(=O)COC1=C(O)C(=O)OC1C(O)CO (centres undefined)
Inhibition (Cavia porcellus [13]): 14.6%
Arrhythmias times (Rattus norvegicus [14]): 378.2
Efficacy (Rattus norvegicus [15]): >1 mg/kg
Delta heart rate (Rattus norvegicus [16]): -8.3 beats min-1
Inhibition (Cavia porcellus [17]): 30.2%
Delta heart rate (Rattus norvegicus [18]): -35 beats min-1
Delta blood pressure (Rattus norvegicus [19]): -17.7 mmHg
Inhibition (Cavia porcellus [20]): 12.9%
Arrhythmias times (Rattus norvegicus [1]): 185
Inhibition (Cavia porcellus [21]): 25%
Arrhythmias times (Rattus norvegicus [22]): 85.4
Inhibition (Cavia porcellus [23]): 41.3%
Inhibition (Cavia porcellus [11]): 13%
Arrhythmias times (Rattus norvegicus [2]): 313.3
Delta blood pressure (Rattus norvegicus [24]): -5 mmHg
inhibition (Rattus norvegicus [3]): 85%
Efficacy (Rattus norvegicus [25]): >30 mg/kg
Inhibition (Rattus norvegicus [4]): 6.3%
